Laboratory results taken from ChEMBL document CHEMBL1148736, “N-Acylthiadiazolines, a new class of liver X receptor agonists with selectivity for LXRbeta” (J Med Chem, 2007).
pEC50: −log10 of the molar value. The source made the active and inactive calls. No cut-off for these calls is given here.

How the values were obtained:
[1] = molecular target: T1, Oxysterols receptor LXR-beta (Homo sapiens) (UniProt P55055); assay: Activity at human LXRbeta by Gal4 transactivation assay relative to GW-3965
T1 sequence (whole entry): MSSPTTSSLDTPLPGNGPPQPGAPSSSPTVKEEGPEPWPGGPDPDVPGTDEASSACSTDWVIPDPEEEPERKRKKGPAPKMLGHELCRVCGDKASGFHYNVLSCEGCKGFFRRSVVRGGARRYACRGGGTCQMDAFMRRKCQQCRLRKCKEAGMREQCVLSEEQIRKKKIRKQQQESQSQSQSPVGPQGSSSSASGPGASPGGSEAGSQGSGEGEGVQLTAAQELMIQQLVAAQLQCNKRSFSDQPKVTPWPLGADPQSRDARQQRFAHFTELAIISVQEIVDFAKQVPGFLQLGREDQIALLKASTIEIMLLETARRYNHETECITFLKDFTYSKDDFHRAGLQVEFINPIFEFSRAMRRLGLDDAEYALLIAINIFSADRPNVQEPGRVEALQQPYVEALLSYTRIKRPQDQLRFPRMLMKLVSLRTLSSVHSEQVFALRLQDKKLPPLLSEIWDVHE
In short: (§1)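 GAL4 DBD fused to hLXRα or hLXRβ LBD in pcDNA3, co-transfected into HepG2 with luciferase reporter. Cells in DMEM with 10% lipoprotein-deficient FBS, 7.5 µM lovastatin, 100 µM mevalonic acid. Ligand added 24 h post-transfection as 11-point curves from 10 µM; luciferase read after 16 h. Run in quadruplicate. %E = max fold induction vs max fold induction of reference dual agonist in same experiment.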

Macrophage [2] = assay: Induction of ABCA1 gene expression in LXRbeta deficient mouse macrophages; assay type: functional, cell-based
In short: (§2)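 Thioglycollate-elicited peritoneal macrophages from LXR-null mice, plated 24 h. Treated as for THP-1 without PMA: 2% lipoprotein-deficient serum medium, compound in DMSO for 24 h. ABCA1 mRNA by TaqMan qRT-PCR with 36B4 control, fold vs DMSO. Two concentrations used.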

[3] = Clearance in C57BL/6 mouse at 5 mg/kg, iv; assay type: ADME, organism-based; set-up: dose 5 mg/kg, route intravenous; settings: in vivo
In short: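 Mouse PK study, IV and PO; compound formulated at 2.5 mg/mL in PEG300/Tween 80 (4:1). IV dose 5 mpk (AUC, Cmax, clearance, Vss); oral dose 20 mpk (AUC, Cmax, bioavailability, t1/2).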

[4] = molecular target: Peroxisome proliferator-activated receptor (Homo sapiens) (UniProt P37231+Q07869+Q03181); assay: Activity at PPAR by cell based assay
[5] = molecular target: T2, Oxysterols receptor LXR-beta (Homo sapiens, UniProt P55055); assay: Agonist activity at GAL-linked human LXRbeta expressed in THP1 cells assessed as stimulation of co-activator recruitment by FRET assay; assay type: functional
T2 sequence (P55055 whole entry): T1 sequence (whole entry)
In short: (§3)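 Cell-free TR-FRET coactivator recruitment: 20 nM His-tagged hLXRα or hLXRβ, 300 nM biotinylated SRC-1 peptide, Eu-anti-His antibody, APC-streptavidin. 12-point curves from 20 µM; 1 h at 37 °C. Duplicate. %E = maximal coactivator recruitment relative to reference dual agonist in same experiment.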

[6] = molecular target: T3, Oxysterols receptor LXR-alpha (Homo sapiens) (UniProt Q13133); assay: Displacement of [3H]T-0901317 from GAL-linked human LXRalpha expressed in THP1 cells at 20 uM by SPA relative to GW-3965; assay type: cell-based; settings: THP-1
T3 sequence (whole entry): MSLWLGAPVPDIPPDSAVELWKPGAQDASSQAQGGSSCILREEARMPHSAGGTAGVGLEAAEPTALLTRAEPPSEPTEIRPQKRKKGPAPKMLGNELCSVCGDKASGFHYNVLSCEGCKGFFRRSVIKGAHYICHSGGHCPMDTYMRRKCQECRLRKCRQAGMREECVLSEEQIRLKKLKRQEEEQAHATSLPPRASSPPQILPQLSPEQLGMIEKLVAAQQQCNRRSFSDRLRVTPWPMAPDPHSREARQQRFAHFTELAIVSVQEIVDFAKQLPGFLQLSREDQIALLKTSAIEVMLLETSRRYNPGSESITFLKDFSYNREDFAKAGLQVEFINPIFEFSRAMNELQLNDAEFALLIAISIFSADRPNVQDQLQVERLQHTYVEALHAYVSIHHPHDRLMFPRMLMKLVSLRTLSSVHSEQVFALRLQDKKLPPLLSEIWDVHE
In short: (§4)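 Scintillation proximity displacement with His-tagged hLXRα or hLXRβ LBD (200 ng/well) and 30 nM [3H]T0901317. Beads 0.2 mg/well in phosphate buffer with EDTA, NaCl, DTT, CHAPS, 10% glycerol. 12-point curves from 20 µM; shaken 3 h at room temperature. No-competitor wells = 100% binding; nonspecific binding without protein. Efficacy = maximal displacement relative to reference dual agonist.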

[7] = molecular target: T4, Oxysterols receptor LXR-alpha (Homo sapiens, UniProt Q13133); assay: Agonist activity at GAL-linked human LXRalpha expressed in THP1 cells assessed as stimulation of coactivator recruitment by FRET assay; assay type: functional; in short: as §3
T4 sequence (Q13133 whole entry): T3 sequence (whole entry)

[8] = molecular target: Retinoid X receptor (Homo sapiens) (UniProt P28702+P48443+P19793); assay: Activity at RXR by cell based assay
Chain of Retinoid X receptor (Homo sapiens) (P19793 whole entry, looked up): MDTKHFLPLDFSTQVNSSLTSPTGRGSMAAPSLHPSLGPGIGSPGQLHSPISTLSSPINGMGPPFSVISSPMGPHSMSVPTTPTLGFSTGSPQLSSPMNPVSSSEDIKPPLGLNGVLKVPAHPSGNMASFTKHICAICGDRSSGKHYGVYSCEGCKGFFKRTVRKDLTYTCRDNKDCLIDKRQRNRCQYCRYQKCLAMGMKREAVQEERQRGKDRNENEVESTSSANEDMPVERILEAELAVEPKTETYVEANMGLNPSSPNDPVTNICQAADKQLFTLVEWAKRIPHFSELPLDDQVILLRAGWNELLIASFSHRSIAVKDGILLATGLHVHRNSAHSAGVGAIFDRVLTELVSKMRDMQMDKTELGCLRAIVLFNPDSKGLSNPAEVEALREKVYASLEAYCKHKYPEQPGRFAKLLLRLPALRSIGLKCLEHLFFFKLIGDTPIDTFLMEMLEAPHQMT
Chain of Retinoid X receptor (Homo sapiens) (P28702 whole entry, looked up): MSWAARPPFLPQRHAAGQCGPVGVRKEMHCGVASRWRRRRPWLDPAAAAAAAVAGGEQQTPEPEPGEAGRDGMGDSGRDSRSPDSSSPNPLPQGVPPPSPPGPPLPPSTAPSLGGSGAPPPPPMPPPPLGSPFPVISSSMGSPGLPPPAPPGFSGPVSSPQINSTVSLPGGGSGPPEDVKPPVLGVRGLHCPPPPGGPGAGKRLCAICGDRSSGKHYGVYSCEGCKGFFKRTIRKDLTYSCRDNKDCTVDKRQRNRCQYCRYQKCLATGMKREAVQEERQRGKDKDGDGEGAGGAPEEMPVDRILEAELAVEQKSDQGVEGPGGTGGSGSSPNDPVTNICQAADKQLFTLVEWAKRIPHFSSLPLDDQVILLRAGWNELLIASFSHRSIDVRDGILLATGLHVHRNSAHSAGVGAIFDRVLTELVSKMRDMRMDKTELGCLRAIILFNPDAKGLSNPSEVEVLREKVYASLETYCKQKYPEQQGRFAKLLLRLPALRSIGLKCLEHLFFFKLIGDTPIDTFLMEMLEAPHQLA
Chain of Retinoid X receptor (Homo sapiens) (P48443 whole entry, looked up): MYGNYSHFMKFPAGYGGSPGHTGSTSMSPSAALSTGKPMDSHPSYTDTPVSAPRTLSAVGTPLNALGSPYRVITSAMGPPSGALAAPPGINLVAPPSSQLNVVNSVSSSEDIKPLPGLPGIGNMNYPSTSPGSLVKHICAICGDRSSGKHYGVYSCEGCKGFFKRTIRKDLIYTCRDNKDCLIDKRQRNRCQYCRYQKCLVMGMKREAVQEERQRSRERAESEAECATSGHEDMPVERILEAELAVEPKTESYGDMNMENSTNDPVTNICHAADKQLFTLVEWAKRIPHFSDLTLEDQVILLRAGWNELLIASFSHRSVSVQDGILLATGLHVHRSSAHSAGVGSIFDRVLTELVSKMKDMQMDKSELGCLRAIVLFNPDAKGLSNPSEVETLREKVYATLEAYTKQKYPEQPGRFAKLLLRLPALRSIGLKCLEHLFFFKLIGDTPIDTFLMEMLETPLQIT

THP-1 = assay: Increase in ABCA1 gene expression in THP1 cells at 1 uM relative to GW-3965; assay type: functional, Homo sapiens
In short: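 THP-1 cells differentiated with 40 ng/mL PMA for 1 day, then switched to RPMI with 2% lipoprotein-deficient FBS. Compound added 6 h later at 1 or 10 µM in DMSO, incubated 24 h. ABCA1 mRNA by one-step TaqMan qRT-PCR, triplicate, multiplexed with 36B4; fold induction vs DMSO, expressed relative to reference dual agonist.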

[9] = molecular target: T1, Oxysterols receptor LXR-beta (Homo sapiens); assay: Displacement of [3H]T-0901317 from GAL-linked human LXRbeta expressed in THP1 cells at 20 uM by SPA relative to GW-3965; assay type: cell-based; settings: THP-1; in short: as §4
Macrophage [10] = assay: Induction of APO-AI-dependent cholesterol efflux in mouse macrophages; assay type: functional, cell-based
In short: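 Peritoneal macrophages labelled 24 h with [3H]cholesterol (1.0 µCi/mL) plus ACAT inhibitor 58-035 (2 µg/mL), with compound. Then 2–4 h equilibration in label-free medium with compound. Efflux for 4 h into DMEM/0.2% BSA with or without apoAI (15 µg/mL). apoAI-dependent efflux = medium radioactivity as % of total cell plus medium. Triplicate.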

[11] = molecular target: T3, Oxysterols receptor LXR-alpha (Homo sapiens); assay: Activity at human LXRalpha by Gal4 transactivation assay relative to GW-3965; in short: as §1
HepG2 = assay: Increase in FAS gene expression in HepG2 cells at 10 uM relative to GW-3965; assay type: functional, Homo sapiens
Macrophage [12] = assay: Induction of ABCA1 gene expression in LXRalpha deficient mouse macrophages; assay type: functional, cell-based; in short: as §2
Liver [13] = assay: Effect on SREBP1c gene expression in C57BL/6 mouse liver; assay type: functional, tissue-based
In short: (§5)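 Male C57BL/6 mice, 10 weeks old, chow-fed, gavaged daily with vehicle or compound (20–200 mpk) for 3 days. Fasted overnight before the last dose; killed 3 h later. Tissue RNA analysed by TaqMan qRT-PCR.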

Liver [14] = assay: Effect on ABCA1 gene expression in C57BL/6 mouse liver; assay type: functional, tissue-based; in short: as §5
[15] = molecular target: T1, Oxysterols receptor LXR-beta (Homo sapiens); assay: Agonist activity at GAL-linked human LXRbeta expressed in THP1 cells assessed as stimulation of co-activator recruitment by FRET assay relative to GW-3965; assay type: functional; in short: as §3

- Efficacy [1]: 82%
- clearance [3]: 12.2 mL/min/kg
- Activity [4]: inactive
- pEC50 [5]: 6.60
- Efficacy [6]: 52%
- pEC50 [7]: 5.64
- Activity [8]: inactive
- Efficacy [9]: 100%
- Efficacy [11]: 19%
- Efficacy [15]: 99%
SMILES: COc1cccc(C2SC(c3ccc(Cl)cc3)=NN2C(=O)c2c(F)cc(F)cc2F)c1OC (racemic)
- Activity (Macrophage [2]): Active
- Activity (THP-1): 34%
- Activity (Macrophage [10]): Active
- Activity (HepG2): 33%
- Activity (Macrophage [12]): Active
- Activity (Liver [13]): inactive
- Activity (Liver [14]): inactive
